Data as given in ChEMBL document CHEMBL3603803, “Design and synthesis of dithiocarbamate linked β-carboline derivatives: DNA topoisomerase II inhibition with DNA binding and apoptosis inducing ability” (Bioorg Med Chem, 2015).
Each block holds one compound with its values, some of them ahead of it. The source made the active and inactive calls. The calls are words filed in the database; no cut-off is given here.

What was measured:
A549 = assay: Cytotoxicity against human A549 cells after 48 hrs by MTT assay; assay type: functional, cell-based; conditions: A549, 48 h
Method in brief: (§1)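 Human cancer cell lines (A549 lung, MCF-7 breast, DU-145 prostate, HeLa cervical) exposed to compounds for 48 h; 50% inhibitory concentration derived, average of three individual experiments; doxorubicin reference agent.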

MCF7 = assay: Cytotoxicity against human MCF7 cells after 48 hrs by MTT assay; assay type: functional, cell-based; conditions: MCF7, 48 h; method in brief: as §1
DU-145 [1] = assay: Cytotoxicity against human DU145 cells after 48 hrs by MTT assay; assay type: functional, cell-based; conditions: DU-145, 48 h; method in brief: as §1
HeLa = assay: Cytotoxicity against human HeLa cells after 48 hrs by MTT assay; assay type: functional, cell-based; method in brief: as §1
DU-145 [2] = assay: Induction of apoptosis in human DU145 cells assessed as wrinkled cells at 0.5 uM after 48 hrs by Hoechst 33258 staining-based confocal microscopic analysis; assay type: functional, cell-based
Method in brief: (§2)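 Hoechst H33258 staining of treated DU-145 cells at 0.5 µM; apoptotic cells (apoptotic bodies, condensation, nuclear fragmentation) counted by manual field quantification under the microscope, compared with control.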

DU-145 [3] = assay: Induction of apoptosis in human DU145 cells assessed as DNA fragmented cells at 0.5 uM after 48 hrs by Hoechst 33258 staining-based confocal microscopic analysis; assay type: functional, cell-based; method in brief: as §2
[4] = target: DNA topoisomerase II (Homo sapiens) (UniProt P11388+Q02880); assay: Interfacial poisoning activity at DNA-topoisomerase 2 (unknown origin) using catenated kDNA as substrate assessed as linear DNA formation at 1 to 100 uM after 30 mins by agarose gel electrophoresis; assay type: protein assay
Method in brief: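 Catenated DNA incubated with topo II and compound at 1, 10 and 100 µM; gel products scored for linear DNA (poison type) versus nicked circular/relaxed DNA retained in wells (catalytic inhibitor type); etoposide at 1, 10, 100 µM as control.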

Calf thymus DNA [5] = assay: Induction of DNA intercalation of calf thymus DNA at 1 uM by UV-vis spectrophotometric analysis; assay type: nucleic-acid assay; conditions: Bos taurus
Calf thymus DNA [6] = assay: Binding affinity to calf thymus DNA surface at 1 uM by UV-vis spectrophotometric analysis; assay type: nucleic-acid assay; conditions: Bos taurus
Calf thymus DNA [7] = assay: Induction of DNA intercalation of calf thymus DNA at 10 uM by spectrofluorimetric analysis; assay type: nucleic-acid assay; conditions: Bos taurus
Method in brief: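 Fluorescence titration: CT-DNA added to compound solution and quenching of compound emission peak monitored (617 or 567 nm, depending on compound).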

Calf thymus DNA [8] = assay: Stabilization of calf thymus DNA at 1:1 DNA to compound molar ratio by CD spectroscopic analysis; assay type: nucleic-acid assay; conditions: Bos taurus
Method in brief: (§3)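 CD spectra of CT-DNA with compound added at 10 µM to equal CT-DNA concentration (1:1), then raised to 1:2 DNA:ligand; positive band at 275 nm monitored.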

Calf thymus DNA [9] = assay: Stabilization of calf thymus DNA at 1:2 DNA to compound molar ratio by CD spectroscopic analysis; assay type: nucleic-acid assay; conditions: Bos taurus; method in brief: as §3
DU-145 [10] = assay: Cell cycle arrest in human DU145 cells assessed as accumulation at subG1 phase at 0.5 uM after 48 hrs by propidium iodide staining-based flow cytometric analysis (reference value: 6.52%); assay type: functional
DU-145 [11] = assay: Cell cycle arrest in human DU145 cells assessed as accumulation at subG1 phase at 1 uM after 48 hrs by propidium iodide staining-based flow cytometric analysis (reference value: 6.52%); assay type: functional
DU-145 [12] = assay: Cell cycle arrest in human DU145 cells assessed as accumulation at G0/G1 phase at 0.5 uM after 48 hrs by propidium iodide staining-based flow cytometric analysis (reference value: 85.94%); assay type: functional
DU-145 [13] = assay: Cell cycle arrest in human DU145 cells assessed as accumulation at G0/G1 phase at 1 uM after 48 hrs by propidium iodide staining-based flow cytometric analysis (reference value: 85.94%); assay type: functional
DU-145 [14] = assay: Cell cycle arrest in human DU145 cells assessed as accumulation at S phase at 0.5 uM after 48 hrs by propidium iodide staining-based flow cytometric analysis (reference value: 4.02%); assay type: functional
DU-145 [15] = assay: Cell cycle arrest in human DU145 cells assessed as accumulation at S phase at 1 uM after 48 hrs by propidium iodide staining-based flow cytometric analysis (reference value: 4.02%); assay type: functional
DU-145 [16] = assay: Cell cycle arrest in human DU145 cells assessed as accumulation at G2/M phase at 0.5 uM after 48 hrs by propidium iodide staining-based flow cytometric analysis (reference value: 1.97%); assay type: functional
DU-145 [17] = assay: Cell cycle arrest in human DU145 cells assessed as accumulation at G2/M phase at 1 uM after 48 hrs by propidium iodide staining-based flow cytometric analysis (reference value: 1.97%); assay type: functional
DU-145 [18] = assay: Induction of apoptosis in human DU145 cells assessed as necrotic cells at 0.5 uM after 48 hrs by annexin V-FITC/propidium iodide staining-based flow cytometric analysis (reference value: 0.1%); assay type: functional
DU-145 [19] = assay: Induction of apoptosis in human DU145 cells assessed as necrotic cells at 1 uM after 48 hrs by annexin V-FITC/propidium iodide staining-based flow cytometric analysis (reference value: 0.1%); assay type: functional
DU-145 [20] = assay: Induction of apoptosis in human DU145 cells assessed as late apoptotic cells at 0.5 uM after 48 hrs by annexin V-FITC/propidium iodide staining-based flow cytometric analysis (reference value: 1.52%); assay type: functional
DU-145 [21] = assay: Induction of apoptosis in human DU145 cells assessed as late apoptotic cells at 1 uM after 48 hrs by annexin V-FITC/propidium iodide staining-based flow cytometric analysis (reference value: 1.52%); assay type: functional
DU-145 [22] = assay: Induction of apoptosis in human DU145 cells assessed as viable cells at 0.5 uM after 48 hrs by annexin V-FITC/propidium iodide staining-based flow cytometric analysis (reference value: 97.95%); assay type: functional; conditions: DU-145, 48 h, read-out: Activity
DU-145 [23] = assay: Induction of apoptosis in human DU145 cells assessed as viable cells at 1 uM after 48 hrs by annexin V-FITC/propidium iodide staining-based flow cytometric analysis (reference value: 97.95%); assay type: functional; conditions: DU-145, 48 h, read-out: Activity
DU-145 [24] = assay: Induction of apoptosis in human DU145 cells assessed as early apoptotic cells at 0.5 uM after 48 hrs by annexin V-FITC/propidium iodide staining-based flow cytometric analysis (reference value: 0.43%); assay type: functional
DU-145 [25] = assay: Induction of apoptosis in human DU145 cells assessed as early apoptotic cells at 1 uM after 48 hrs by annexin V-FITC/propidium iodide staining-based flow cytometric analysis (reference value: 0.43%); assay type: functional

SMILES: COc1ccc(-c2nc(CNC(=S)SCc3ccccc3)cc3c4ccccc4n(C)c23)cc1
- IC50 (A549): 9.12 µM
- IC50 (MCF7): 3.36 µM
- IC50 (DU-145 [1]): 6.91 µM
- IC50 (HeLa): 13.8 µM

SMILES: FC(F)(F)c1ccc(-c2nc(CNC(=S)SCc3ccccc3)cc3c2[nH]c2ccccc23)cc1
- IC50 (A549): 9.33 µM
- IC50 (MCF7): 12.3 µM
- IC50 (DU-145 [1]): 5.88 µM
- IC50 (HeLa): 3.98 µM

SMILES: CSC(=S)NCc1cc2c3ccccc3n(C)c2c(-c2ccc(F)cc2)n1
- IC50 (A549): 5.62 µM
- IC50 (MCF7): 1.86 µM
- IC50 (DU-145 [1]): 1.45 µM
- IC50 (HeLa): 2.39 µM

SMILES: COc1ccc(-c2nc(CNC(=S)SCc3ccccc3)cc3c2[nH]c2ccccc23)cc1
- IC50 (A549): 17.7 µM
- IC50 (MCF7): 10 µM
- IC50 (DU-145 [1]): 13.8 µM
- IC50 (HeLa): 24.1 µM

SMILES: COc1cc(-c2nc(CN)cc3c2[nH]c2ccccc23)cc(OC)c1OC
- IC50 (A549): 15.1 µM
- IC50 (MCF7): 18.6 µM
- IC50 (DU-145 [1]): 18.3 µM
- IC50 (HeLa): 21.7 µM

SMILES: COc1cc(-c2nc(CNC(=S)SCc3ccccc3)cc3c4ccccc4n(C)c23)cc(OC)c1OC
- IC50 (A549): 14.1 µM
- IC50 (MCF7): 13.9 µM
- IC50 (DU-145 [1]): 10.6 µM
- IC50 (HeLa): 12.3 µM

SMILES: C=CCSC(=S)NCc1cc2c3ccccc3n(C)c2c(-c2ccc(F)cc2)n1
- IC50 (A549): 6.02 µM
- IC50 (MCF7): 3.01 µM
- IC50 (DU-145 [1]): 2.88 µM
- IC50 (HeLa): 2.57 µM

SMILES: COc1cc(-c2nc(CN)cc3c4ccccc4n(C)c23)cc(OC)c1OC
- IC50 (A549): 18.2 µM
- IC50 (MCF7): 15.1 µM
- IC50 (DU-145 [1]): 14.8 µM
- IC50 (HeLa): 19.9 µM

SMILES: COc1cc(-c2nc(CNC(=S)SC)cc3c2[nH]c2ccccc23)cc(OC)c1OC
- IC50 (A549): 8.12 µM
- IC50 (MCF7): 8.91 µM
- IC50 (DU-145 [1]): 5.62 µM
- IC50 (HeLa): 11.3 µM

- Activity (Calf thymus DNA [5]): Active
- Activity (Calf thymus DNA [6]): Active
- Activity (Calf thymus DNA [7]): Active
- Activity (Calf thymus DNA [8]): Active
- Activity (Calf thymus DNA [9]): Active
SMILES: CSC(=S)NCc1cc2c3ccccc3n(C)c2c(-c2ccc(C(F)(F)F)cc2)n1
- Activity (DU-145 [2]): Active
- Activity (DU-145 [3]): Active
- Activity [4]: Active
- IC50 (A549): 3.54 µM
- IC50 (MCF7): 1.09 µM
- IC50 (DU-145 [1]): 0.79 µM
- IC50 (HeLa): 1.47 µM
- Activity (DU-145 [10]): 10.12%
- Activity (DU-145 [11]): 18.6%
- Activity (DU-145 [12]): 78.9%
- Activity (DU-145 [13]): 70.81%
- Activity (DU-145 [14]): 5.18%
- Activity (DU-145 [15]): 5.31%
- Activity (DU-145 [16]): 3.73%
- Activity (DU-145 [17]): 5.36%
- Activity (DU-145 [18]): 0.93%
- Activity (DU-145 [19]): 1.65%
- Activity (DU-145 [20]): 13.7%
- Activity (DU-145 [21]): 21.19%
- viability at 0.5 µM (DU-145 [22]): 81.5%
- viability at 1 µM (DU-145 [23]): 75%
- Activity (DU-145 [24]): 3.82%
- Activity (DU-145 [25]): 2.18%

SMILES: C=CCSC(=S)NCc1cc2c([nH]c3ccccc32)c(-c2ccc(OC)cc2)n1
- IC50 (A549): 51.4 µM
- IC50 (MCF7): 38.8 µM
- IC50 (DU-145 [1]): 46.7 µM
- IC50 (HeLa): 59.1 µM

SMILES: C=CCSC(=S)NCc1cc2c([nH]c3ccccc32)c(-c2ccc(F)cc2)n1
- IC50 (A549): 16.7 µM
- IC50 (MCF7): 6.6 µM
- IC50 (DU-145 [1]): 3.98 µM
- IC50 (HeLa): 4.46 µM

SMILES: C=CCSC(=S)NCc1cc2c([nH]c3ccccc32)c(-c2ccc(C(F)(F)F)cc2)n1
- IC50 (A549): 18.6 µM
- IC50 (MCF7): 10.9 µM
- IC50 (DU-145 [1]): 7.76 µM
- IC50 (HeLa): 10.6 µM

SMILES: NCc1cc2c([nH]c3ccccc32)c(-c2ccc(F)cc2)n1
- IC50 (A549): 21.1 µM
- IC50 (MCF7): 17.9 µM
- IC50 (DU-145 [1]): 13.8 µM
- IC50 (HeLa): 22.5 µM

SMILES: Cn1c2ccccc2c2cc(CN)nc(-c3ccc(F)cc3)c21
- IC50 (A549): 19.5 µM
- IC50 (MCF7): 16.6 µM
- IC50 (DU-145 [1]): 10 µM
- IC50 (HeLa): 20.5 µM

SMILES: CSC(=S)NCc1cc2c([nH]c3ccccc32)c(-c2ccc(C(F)(F)F)cc2)n1
- IC50 (A549): 16.9 µM
- IC50 (MCF7): 15.8 µM
- IC50 (DU-145 [1]): 9.54 µM
- IC50 (HeLa): 12.6 µM

SMILES: COc1ccc(-c2nc(CNC(=S)SC)cc3c4ccccc4n(C)c23)cc1
- IC50 (A549): 5.12 µM
- IC50 (MCF7): 1.51 µM
- IC50 (DU-145 [1]): 1.41 µM
- IC50 (HeLa): 2.57 µM
